In general, Emax refers to the maximal effect, on the per cent scale that the assay sets.

Holding throughout (type): cell-based
Assay [1] concerns the target Probable G-protein coupled receptor 34 (Mus musculus, UniProt Q9R1K6). The assay can be described thus: Agonist activity at mouse GPR34 expressed in HEK293 cells co-transfected with AP-TGFalpha/chimeric Galphaq/i1 assessed as induction of ectodomain shedding of membrane bound AP-TGFalpha after 1 hr. In outline:
(§1)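 HEK293A cells transiently co-transfected with AP-TGFα, chimeric Gαq/i1 and GPR34 (human for line 1, mouse for line 3) or empty vector (mock). After 24 h, cells were suspended in HBSS with 5 mM HEPES pH 7.4 and preincubated 30 min with 10 μM (final) Ki16425. Compounds in HBSS with 0.01% fatty acid-free BSA were added for 1 h at 37 °C. AP activity in medium and on cells was read as OD405 with p-NPP after 1 h at room temperature.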

Assay [2] has as its target Probable G-protein coupled receptor 34 (Mus musculus) (UniProt Q9R1K6). The assay can be described thus: Intrinsic activity at mouse GPR34 expressed in HEK293 cells co-transfected with AP-TGFalpha/chimeric […] assessed as induction of ectodomain shedding of membrane bound AP-TGFalpha after 1 hr relative to O-(Hydroxy(((2R,3R)-2-(((3-(2-((3-phenoxybenzyl)oxy)phenyl)- propanoyl)oxy)methyl)tetrahydro-2H-pyran-3-yl)oxy)phosphoryl)- L-serine. In outline: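 Relative intrinsic activity (RIA) was Emax/EC50 relative to that of a positive control agonist, whose RIA is defined as 1. Emax and EC50 came from sigmoid fits of receptor-specific AP-TGFα release in the HEK293A shedding assay, with human GPR34 for line 5 and mouse GPR34 for line 6, after 1 h at 37 °C.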

Assay [3] shares this target. The experiment in a line: Agonist activity at mouse GPR34 expressed in HEK293 cells co-transfected with AP-TGFalpha/chimeric Galphaq/i1 assessed as induction of ectodomain shedding of membrane bound AP-TGFalpha after 1 hr relative to control. In outline: (§2)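 Same AP-TGFα shedding set-up in HEK293A (human GPR34 for line 2, mouse for line 4). Release was the %AP-TGFα in medium minus vehicle, then minus the mock-transfected response. Emax (% AP-TGFα release) and LogEC50 came from four-parameter sigmoid fits of plateau or semiplateau curves, as mean ± SEM of n independent experiments.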

In assay [4] the target is T1, Probable G-protein coupled receptor 34 (Homo sapiens, UniProt Q9UPC5). The assay can be described thus: Agonist activity at human GPR34 expressed in HEK293 cells co-transfected with AP-TGFalpha/chimeric Galphaq/i1 assessed as induction of AP-TGFalpha release after 1 hr. The essentials: as §1
Assay [5] has as its target T1, Probable G-protein coupled receptor 34. The assay can be described thus: Intrinsic activity at human GPR34 expressed in HEK293 cells co-transfected with AP-TGFalpha/chimeric Galphaq/i1 assessed as induction of AP-TGFalpha release after 1 hr relative to O-(Hydroxy(((2R,3R)-2-(((3-(2-((3-phenoxybenzyl)oxy)phenyl)- propanoyl)oxy)methyl)tetrahydro-2H-pyran-3-yl)oxy)phosphoryl)- L-serine.

For assay [6] the target is unchanged. The experiment in a line: Agonist activity at human GPR34 expressed in HEK293 cells co-transfected with AP-TGFalpha/chimeric Galphaq/i1 assessed as induction of AP-TGFalpha release after 1 hr relative to control. The essentials: as §2

Sequence of Probable G-protein coupled receptor 34 (Mus musculus, UniProt Q9R1K6) (Q9R1K6 whole entry, the tested form may be a part): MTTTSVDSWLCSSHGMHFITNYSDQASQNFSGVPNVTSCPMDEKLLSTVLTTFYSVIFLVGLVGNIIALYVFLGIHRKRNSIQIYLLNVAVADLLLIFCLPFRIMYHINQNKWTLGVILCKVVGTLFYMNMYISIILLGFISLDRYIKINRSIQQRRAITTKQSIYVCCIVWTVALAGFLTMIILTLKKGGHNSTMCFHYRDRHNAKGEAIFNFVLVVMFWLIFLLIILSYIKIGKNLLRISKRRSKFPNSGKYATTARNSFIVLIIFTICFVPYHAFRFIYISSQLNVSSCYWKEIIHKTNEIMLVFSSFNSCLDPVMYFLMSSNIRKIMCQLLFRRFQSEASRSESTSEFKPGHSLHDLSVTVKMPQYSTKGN
Sequence of Probable G-protein coupled receptor 34 (Mus musculus) (Q9R1K6 whole entry, the tested form may be a part): as above
T1 sequence (Q9UPC5 whole entry): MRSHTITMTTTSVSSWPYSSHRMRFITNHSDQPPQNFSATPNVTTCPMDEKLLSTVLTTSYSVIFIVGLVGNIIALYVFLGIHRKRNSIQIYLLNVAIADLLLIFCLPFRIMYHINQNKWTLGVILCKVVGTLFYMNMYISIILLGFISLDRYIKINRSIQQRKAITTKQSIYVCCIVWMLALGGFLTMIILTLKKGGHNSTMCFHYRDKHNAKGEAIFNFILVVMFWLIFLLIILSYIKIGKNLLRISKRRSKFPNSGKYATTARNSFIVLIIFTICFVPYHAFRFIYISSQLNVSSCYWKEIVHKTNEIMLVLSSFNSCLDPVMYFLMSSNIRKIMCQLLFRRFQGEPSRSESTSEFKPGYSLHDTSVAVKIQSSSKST

For the compound `CCCCCCCCCCCOc1ccccc1CCC(=O)OCCCOP(=O)(O)OC[C@H](N)C(=O)O`, the EC50 in assay [1] turned out to be 1600 nM. For the same compound, the Intrinsic activity in assay [2] turned out to be 0.04. The Emax in assay [3] was determined as 14.6%.

Consider `CCCCCCOCC#CCOc1ccccc1CCC(=O)OCCCOP(=O)(O)OC[C@H](N)C(=O)O`, for which, in assay [1], the EC50 was more than 3000 nM.

For `N[C@@H](COP(=O)(O)OCCCOC(=O)CCc1ccccc1OCc1cccc(Oc2ccccc2Cl)c1)C(=O)O`, the EC50 in assay [1] came out at 1200 nM. In assay [2], the Intrinsic activity came to 0.069. The Emax in assay [3] was found to be 19.8%.

On to `N[C@@H](COP(=O)(O)OCCCOC(=O)CCc1ccccc1OCc1cccc(Cc2ccccc2)c1)C(=O)O`, for which, in assay [1], the EC50 was found to be 1300 nM. The Intrinsic activity in assay [2] came to 0.077. Further, the Emax in assay [3] was 14.5%.

For `CCCCCCCC/C=C\CCCCCCCC(=O)OC[C@@H](O)COP(=O)(O)OC[C@H](N)C(=O)O`, the Intrinsic activity in assay [2] turned out to be 0.26. Also, the Emax in assay [3] worked out at 14%.

As to `Cc1ccccc1Oc1cccc(COc2ccccc2CCC(=O)OCCCOP(=O)(O)OC[C@H](N)C(=O)O)c1`, the EC50 in assay [1] came out at 650 nM; in assay [4] (read-out: EC50), 180 nM. Further, the figures for the Intrinsic activity in assay [2] and in assay [5] were 0.28 and 1.2, respectively. The Emax worked out at 20.3% in assay [3] and 22% in assay [6].

On to `N[C@@H](COP(=O)(O)OCCCOC(=O)CCc1ccccc1OCCCCOc1ccccc1)C(=O)O`, for which the EC50 in assay [1] was determined as 1700 nM. Also, in assay [2], the Intrinsic activity was found to be 0.033. For the same compound, the Emax in assay [3] is 6.1%.

As to `Nc1ccc(Oc2cccc(COc3ccccc3CCC(=O)OCCCOP(=O)(O)OC[C@H](N)C(=O)O)c2)cc1`, the EC50 in assay [1] stood at 2700 nM. Besides, the Intrinsic activity in assay [2] amounted to 0.089. Moreover, the Emax in assay [3] was determined as 21.3%.

On to `CCCCCCCC/C=C\CCCCCCCC(=O)OCCCOP(=O)(O)OC[C@H](N)C(=O)O`, for which, in assay [1], the EC50 is more than 3000 nM.

Take `Cc1ccc(Oc2cccc(COc3ccccc3CCC(=O)OCCCOP(=O)(O)OC[C@H](N)C(=O)O)c2)cc1`: the EC50 in assay [1] is 39 nM; in assay [4] (read-out: EC50), 27 nM. Moreover, the Intrinsic activity amounted to 3.7 in assay [2] and 9.8 in assay [5]. Besides, the results for the Emax in assay [3] and in assay [6] were 18.2% and 22.1%, respectively.

Regarding `N[C@@H](COP(=O)(O)O[C@@H]1CCCO[C@@H]1COC(=O)CCc1ccccc1OCc1cccc(Oc2ccccc2)c1)C(=O)O`, the EC50 turned out to be 180 nM in assay [1] and 150 nM in assay [4] (read-out: EC50). Moreover, the Intrinsic activity in assay [2] and in assay [5] was 1 throughout. In addition, the Emax in assay [3] was 21.3%; in assay [6], 25.6%.

With `N[C@@H](COP(=O)(O)OCCCOC(=O)CCc1ccccc1OCc1cccc(Oc2ccc(Cl)c(Cl)c2)c1)C(=O)O`, the EC50 in assay [1] was 110 nM. Besides, the Intrinsic activity in assay [2] was determined as 0.71. Further, the Emax in assay [3] amounted to 18%.

`N[C@@H](COP(=O)(O)OCCCOC(=O)CCc1ccccc1OCCCCCCOc1ccccc1)C(=O)O`: in assay [1], the EC50 stood at 1200 nM. The Intrinsic activity in assay [2] is 0.071. The Emax in assay [3] was found to be 20.7%.

As for `CCCCCCOc1cccc(COc2ccccc2CCC(=O)OCCCOP(=O)(O)OC[C@H](N)C(=O)O)c1`, the EC50 in assay [1] is more than 3000 nM.

As for `CC(C)(C)c1ccccc1Oc1cccc(COc2ccccc2CCC(=O)OCCCOP(=O)(O)OC[C@H](N)C(=O)O)c1`, the EC50 in assay [1] was more than 3000 nM.

Consider `N[C@@H](COP(=O)(O)OCCCOC(=O)CCc1ccccc1OCc1cccc(Oc2ccc(-c3ccccc3)cc2)c1)C(=O)O`, for which the EC50 turned out to be 45 nM in assay [1] and 78 nM in assay [4] (read-out: EC50). Also, the Intrinsic activity in assay [2] is 2.2; in assay [5], 2.1. For the same compound, the Emax is 17.8% in assay [3] and 23% in assay [6].

Take `N[C@@H](COP(=O)(O)OCCCOC(=O)CCc1ccccc1OCc1cccc(Oc2ccccc2)c1)C(=O)O`: the EC50 is 220 nM in assay [1], 90 nM in assay [4] (read-out: EC50) and 95.5 nM in assay [4] (read-out: pEC50 (converted)). Also, the Intrinsic activity came to 0.48 in assay [2] and 1.7 in assay [5]. In addition, the Emax in assay [3] is 19.4%; in assay [6], 21.7%.

As to `CC(C)(C)c1cccc(Oc2cccc(COc3ccccc3CCC(=O)OCCCOP(=O)(O)OC[C@H](N)C(=O)O)c2)c1`, the EC50 in assay [1] was found to be 210 nM. Further, in assay [2], the Intrinsic activity stood at 0.39. Moreover, the Emax in assay [3] came out at 19.9%.

On to `Cc1ccccc1-c1ccc(Oc2cccc(COc3ccccc3CCC(=O)OCCCOP(=O)(O)OC[C@H](N)C(=O)O)c2)cc1`, for which, in assay [1], the EC50 came to 78 nM. The Intrinsic activity in assay [2] was 0.94. Moreover, the Emax in assay [3] was 13.4%.

On to `N#Cc1ccc(Oc2cccc(COc3ccccc3CCC(=O)OCCCOP(=O)(O)OC[C@H](N)C(=O)O)c2)cc1`, for which the EC50 in assay [1] came out at 2000 nM. The Intrinsic activity in assay [2] was 0.041. In assay [3], the Emax was determined as 18.3%.

On to `Cc1cccc(Oc2cccc(COc3ccccc3CCC(=O)OCCCOP(=O)(O)OC[C@H](N)C(=O)O)c2)c1`, for which the values for the EC50 in assay [1] and in assay [4] (read-out: EC50) were 550 nM and 230 nM, respectively. The Intrinsic activity turned out to be 0.29 in assay [2] and 1.2 in assay [5]. For the same compound, the Emax in assay [3] was 21.3%; in assay [6] it was 24.2%.

On to `N[C@@H](COP(=O)(O)OCCCOC(=O)CCc1ccccc1OCc1cccc(OCc2ccccc2)c1)C(=O)O`, for which the EC50 in assay [1] is more than 3000 nM.

For the compound `N[C@@H](COP(=O)(O)OCCCOC(=O)CCc1ccccc1OCc1cccc(-c2ccccc2)c1)C(=O)O`, the EC50 in assay [1] is more than 3000 nM.

Take `N[C@@H](COP(=O)(O)OCCCOC(=O)CCc1ccccc1OCc1cccc(Oc2ccc(Br)cc2)c1)C(=O)O`: the EC50 in assay [1] came out at 82 nM. In assay [2], the Intrinsic activity was 0.97. Besides, the Emax in assay [3] was 17.7%.

As to `N[C@@H](COP(=O)(O)OCCCOC(=O)CCc1ccccc1OCc1cccc(Oc2ccc(I)cc2)c1)C(=O)O`, the EC50 in assay [1] amounted to 100 nM. The Intrinsic activity in assay [2] came out at 0.82. For the same compound, the Emax in assay [3] was 19.1%.

`N[C@@H](COP(=O)(O)OCCCOC(=O)CCc1ccccc1OCc1cccc(OC2CCCCC2)c1)C(=O)O`: in assay [1], the EC50 is 800 nM. Moreover, in assay [2], the Intrinsic activity was 0.11. For the same compound, the Emax in assay [3] stood at 18.8%.

As for `CCCCCCOc1ccc(-c2ccc(Oc3cccc(COc4ccccc4CCC(=O)OCCCOP(=O)(O)OC[C@H](N)C(=O)O)c3)cc2)cc1`, in assay [1], the EC50 amounted to 49 nM. The Intrinsic activity in assay [2] was 3.4. Further, the Emax in assay [3] came out at 17.4%.

For the compound `N[C@@H](COP(=O)(O)OCCCOC(=O)CCc1ccccc1OCc1cccc(Oc2ccc(Cl)cc2)c1)C(=O)O`, the EC50 in assay [1] came to 120 nM. Besides, in assay [2], the Intrinsic activity turned out to be 0.76. For the same compound, the Emax in assay [3] is 17.8%.

Consider `CCc1ccc(Oc2cccc(COc3ccccc3CCC(=O)OCCCOP(=O)(O)OC[C@H](N)C(=O)O)c2)cc1`, for which, in assay [1], the EC50 was determined as 180 nM. Moreover, the Intrinsic activity in assay [2] came out at 0.42. Moreover, the Emax in assay [3] was found to be 19.3%.

Take `N[C@@H](COP(=O)(O)OCCCOC(=O)CCc1ccccc1OCc1cccc(Oc2cccc(Cl)c2)c1)C(=O)O`: the EC50 in assay [1] was found to be 170 nM. In addition, in assay [2], the Intrinsic activity turned out to be 0.53. Also, the Emax in assay [3] was determined as 17.1%.

`N[C@@H](COP(=O)(O)OCCCOC(=O)CCc1ccccc1OCc1cccc(Oc2ccc(F)cc2)c1)C(=O)O`: the EC50 in assay [1] stood at 120 nM. Moreover, the Intrinsic activity in assay [2] turned out to be 0.66. For the same compound, the Emax in assay [3] is 18.7%.

In the case of `CC(C)(C)c1ccc(Oc2cccc(COc3ccccc3CCC(=O)OCCCOP(=O)(O)OC[C@H](N)C(=O)O)c2)cc1`, the EC50 worked out at 900 nM in assay [1] and 300 nM in assay [4] (read-out: EC50). Also, the Intrinsic activity came out at 0.079 in assay [2] and 0.7 in assay [5]. The values for the Emax in assay [3] and in assay [6] were 16.9% and 28.2%, respectively.

For the compound `CC(C)(C)c1cccc(-c2ccc(Oc3cccc(COc4ccccc4CCC(=O)OCCCOP(=O)(O)OC[C@H](N)C(=O)O)c3)cc2)c1`, the EC50 in assay [1] is 14 nM; in assay [4] (read-out: EC50), 15 nM. Besides, the Intrinsic activity in assay [2] is 7.7; in assay [5], 8.6. Also, the values for the Emax in assay [3] and in assay [6] were 15.9% and 18.8%, respectively.

`COc1ccc(Oc2cccc(COc3ccccc3CCC(=O)OCCCOP(=O)(O)OC[C@H](N)C(=O)O)c2)cc1`: the EC50 in assay [1] turned out to be 260 nM. In assay [2], the Intrinsic activity came out at 0.28. In assay [3], the Emax came out at 16.6%.

For the compound `CC(C)(C)c1ccc(-c2ccc(Oc3cccc(COc4ccccc4CCC(=O)OCCCOP(=O)(O)OC[C@H](N)C(=O)O)c3)cc2)cc1`, the EC50 in assay [1] amounted to 7.9 nM. Moreover, the Intrinsic activity in assay [2] came to 21. Besides, the Emax in assay [3] stood at 16.5%.

(Values after ChEMBL document CHEMBL4011662 (J Med Chem, 2017).)
